In ChEMBL document CHEMBL3407422, “2-(2-oxo-morpholin-3-yl)-acetamide derivatives as broad-spectrum antifungal agents” (J Med Chem, 2015):
≈ marks a conversion by molar mass, not a printed value. Calls of active or inactive are those of the source. No cut-off for these calls is given here.

Experiments:
[1] = Half life in mouse liver microsomes; format: ADME
CYP2D6 = CYP2D6 (Homo sapiens, UniProt P10635); test: Inhibition of CYP2D6 (unknown origin) at 10 uM; format: ADME
[2] = Half life in human plasma; format: ADME, cell-free
[3] = test system: Trichophyton mentagrophytes; test: Fungicidal activity against Trichophyton mentagrophytes B70554; format: functional, organism-based
Procedure, shortened: (§1)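 Inoculum of 10^3 CFU in RPMI-MOPS added to prediluted compound, highest concentration 64 µM. Growth read by resazurin fluorescence (ex 550, em 590 nm). IC50 is 50% growth inhibition versus untreated controls. Three independent replicates.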

[4] = Half life in human liver microsomes; format: ADME
hERG (KCNH2) = hERG (KCNH2) (Homo sapiens, UniProt Q12809); test: Inhibition of human ERG channel at 10 uM
Sporothrix schenckii = test: Fungicidal activity against Sporothrix schenckii B62482; format: functional, organism-based; procedure, shortened: as §1
Nakaseomyces glabratus = test: Antifungal activity against Candida glabrata BG2 after 24 hrs; format: functional
Procedure, shortened: (§2)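 Overnight YPD cultures diluted in PBS (1/200 for C. albicans, 1/400 for C. glabrata). Cells treated with compound, or 2.5% DMSO as solvent control, for 24 h at 37 °C. CFUs then counted; MFC is the concentration giving 99% killing of the inoculum.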

CYP2C19 = CYP2C19 (Homo sapiens, UniProt P33261); test: Inhibition of CYP2C19 (unknown origin) at 10 uM; format: ADME
[5] = Plasma protein binding in human; format: ADME, cell-free; conditions: read-out: PPB (converted)
[6] = Cytotoxicity against human MRC5 SV2 cells after 72 hrs by fluorescence assay; format: cell-based
Procedure, shortened: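 MRC-5 SV2 cells (10^4/well) grown in MEM with L-glutamine, NaHCO3 and 5% FCS. Incubated with compound 72 h at 37 °C, 5% CO2, then resazurin added for 24 h. Fluorescence read at ex 530, em 590 nm.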

Candida albicans [7] = test: Antifungal activity against Candida albicans SC5314 infected in BALB/c mouse assessed as reduction in reduction in fungal load in kidney at 10 mg/kg/day, ip for 5 days relative to vehicle-treated control; format: functional, organism-based
Procedure, shortened: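 BALB/c mice given cyclophosphamide 100 mg/kg at 4 days and 24 h before infection and at 3 days after. Infected IV with 2×10^3 SC5314 cells in saline. Dosed IP daily for 5 days from 16 h post-infection, in DMSO/0.5% methylcellulose (5/95). Organs taken on day 7, homogenized and plated on BHI agar (18 h, 37 °C). CFU/g compared with vehicle.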

Trichophyton rubrum = test: Fungicidal activity against Trichophyton rubrum B68183; format: functional, organism-based; procedure, shortened: as §1
CYP1A2 = target: T1, CYP1A2 (Homo sapiens, UniProt P05177); test: Inhibition of CYP1A2 (unknown origin) at 10 uM; format: ADME
T1 sequence (P05177 whole entry): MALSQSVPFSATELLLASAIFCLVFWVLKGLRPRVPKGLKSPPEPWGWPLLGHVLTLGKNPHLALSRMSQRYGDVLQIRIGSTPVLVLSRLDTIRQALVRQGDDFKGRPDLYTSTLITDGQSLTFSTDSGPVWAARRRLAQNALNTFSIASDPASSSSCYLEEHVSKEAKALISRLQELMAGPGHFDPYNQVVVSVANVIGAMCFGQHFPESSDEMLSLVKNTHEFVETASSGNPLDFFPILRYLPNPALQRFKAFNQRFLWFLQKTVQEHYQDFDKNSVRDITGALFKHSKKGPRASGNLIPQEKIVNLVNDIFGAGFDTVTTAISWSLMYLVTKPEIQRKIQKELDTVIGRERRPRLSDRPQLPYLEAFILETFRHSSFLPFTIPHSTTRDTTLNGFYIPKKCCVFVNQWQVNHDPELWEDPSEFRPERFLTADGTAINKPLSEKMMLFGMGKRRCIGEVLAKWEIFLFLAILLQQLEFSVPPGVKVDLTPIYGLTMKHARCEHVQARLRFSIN

[8] = Drug metabolism in mouse liver microsomes at 10 uM after 90 mins by LC-MS/MS analysis; format: ADME; conditions: 1.5 h
[9] = Apparent permeability from apical to basolateral side in human Caco2 cells; format: ADME, cell-based; conditions: Caco-2
CYP3A4 = CYP3A4 (Homo sapiens, UniProt P08684); test: Inhibition of CYP3A4 (unknown origin) at 10 uM; format: ADME
[10] = Kinetic solubility of the compound at pH 7.4; format: physicochemical; conditions: buffer, read-out: Kinetic_solubility
Candida albicans [11] = test: Antifungal activity against Candida albicans SC5314 after 24 hrs; format: functional; procedure, shortened: as §2
Microsporum canis = test: Fungicidal activity against Microsporum canis B68128; format: functional; procedure, shortened: as §1
[12] = Apparent permeability from basolateral to apical side in human Caco2 cells; format: ADME, cell-based; conditions: Caco-2
CYP2C9 = CYP2C9 (Homo sapiens, UniProt P11712); test: Inhibition of CYP2C9 (unknown origin) at 10 uM; format: ADME
[13] = Half life in simulated gastric fluid at pH 1.2; format: ADME
Procedure, shortened: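 Stability in simulated gastric fluid containing 800000 Units/L pepsin at pH 1.2; half-life reported.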

Aspergillus flavus = test: Antifungal activity against Aspergillus flavus CBS111.45 after 24 hrs by two-fold dilution method; format: functional; conditions: CBS111.45, 24 h
Procedure, shortened: (§3)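 Spores at 2×10^4 spores/mL in potato dextrose broth, incubated with a 2-fold compound dilution series for 24 h at 25 °C. Growth read by microspectrophotometry of the liquid cultures. MIC taken as the lowest concentration inhibiting fungal growth.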

Aspergillus fumigatus = test: Antifungal activity against Aspergillus fumigatus CBS 117202 after 24 hrs by two-fold dilution method; format: functional; conditions: CBS 117202, 24 h; procedure, shortened: as §3
[14] = Half life in simulated intestinal fluid […]; format: ADME

Chain of CYP3A4 (P08684 whole entry): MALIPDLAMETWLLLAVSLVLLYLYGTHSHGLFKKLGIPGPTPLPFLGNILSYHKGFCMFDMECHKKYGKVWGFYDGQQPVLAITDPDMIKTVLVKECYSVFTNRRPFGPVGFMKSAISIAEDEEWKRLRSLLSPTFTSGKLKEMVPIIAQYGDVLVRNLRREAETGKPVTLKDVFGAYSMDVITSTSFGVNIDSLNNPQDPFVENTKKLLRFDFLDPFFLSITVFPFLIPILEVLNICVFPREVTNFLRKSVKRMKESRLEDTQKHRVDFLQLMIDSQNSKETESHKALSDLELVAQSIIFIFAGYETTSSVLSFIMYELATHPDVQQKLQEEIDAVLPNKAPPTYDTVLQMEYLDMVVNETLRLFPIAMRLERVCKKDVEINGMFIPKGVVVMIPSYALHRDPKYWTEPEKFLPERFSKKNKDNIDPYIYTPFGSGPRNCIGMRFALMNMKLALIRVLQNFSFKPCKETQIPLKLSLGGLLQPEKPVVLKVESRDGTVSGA
Chain of hERG (KCNH2) (Q12809 whole entry): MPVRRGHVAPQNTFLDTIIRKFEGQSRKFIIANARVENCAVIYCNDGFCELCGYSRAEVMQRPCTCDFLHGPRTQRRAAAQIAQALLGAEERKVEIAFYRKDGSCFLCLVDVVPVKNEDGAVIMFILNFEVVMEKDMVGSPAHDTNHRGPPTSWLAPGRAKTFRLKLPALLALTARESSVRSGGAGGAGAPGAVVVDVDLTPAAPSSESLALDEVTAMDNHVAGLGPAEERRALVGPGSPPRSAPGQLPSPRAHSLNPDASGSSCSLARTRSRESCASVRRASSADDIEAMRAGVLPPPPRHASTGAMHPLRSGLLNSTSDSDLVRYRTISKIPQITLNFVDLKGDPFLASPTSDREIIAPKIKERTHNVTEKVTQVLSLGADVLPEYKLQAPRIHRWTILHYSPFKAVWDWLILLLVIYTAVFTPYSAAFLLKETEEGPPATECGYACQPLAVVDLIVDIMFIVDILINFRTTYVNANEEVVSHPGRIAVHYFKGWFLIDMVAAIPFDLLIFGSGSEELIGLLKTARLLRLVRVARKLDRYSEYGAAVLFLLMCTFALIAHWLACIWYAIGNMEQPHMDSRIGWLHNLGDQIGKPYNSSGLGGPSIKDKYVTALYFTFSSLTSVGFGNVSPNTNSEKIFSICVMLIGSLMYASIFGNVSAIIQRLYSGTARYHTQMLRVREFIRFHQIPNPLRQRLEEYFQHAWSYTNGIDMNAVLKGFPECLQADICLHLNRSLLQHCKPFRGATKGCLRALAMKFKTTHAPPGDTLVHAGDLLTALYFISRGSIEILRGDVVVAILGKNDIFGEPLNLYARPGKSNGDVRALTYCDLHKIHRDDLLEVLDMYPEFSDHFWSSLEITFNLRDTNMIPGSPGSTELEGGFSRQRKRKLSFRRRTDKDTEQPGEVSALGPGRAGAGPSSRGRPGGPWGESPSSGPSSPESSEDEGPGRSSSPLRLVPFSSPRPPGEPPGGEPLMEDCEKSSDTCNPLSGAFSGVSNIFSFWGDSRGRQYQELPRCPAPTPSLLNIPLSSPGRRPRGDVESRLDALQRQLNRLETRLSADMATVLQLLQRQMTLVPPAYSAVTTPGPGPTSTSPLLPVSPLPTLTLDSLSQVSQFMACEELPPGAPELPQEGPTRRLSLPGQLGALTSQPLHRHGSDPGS
Chain of CYP2C19 (P33261 whole entry): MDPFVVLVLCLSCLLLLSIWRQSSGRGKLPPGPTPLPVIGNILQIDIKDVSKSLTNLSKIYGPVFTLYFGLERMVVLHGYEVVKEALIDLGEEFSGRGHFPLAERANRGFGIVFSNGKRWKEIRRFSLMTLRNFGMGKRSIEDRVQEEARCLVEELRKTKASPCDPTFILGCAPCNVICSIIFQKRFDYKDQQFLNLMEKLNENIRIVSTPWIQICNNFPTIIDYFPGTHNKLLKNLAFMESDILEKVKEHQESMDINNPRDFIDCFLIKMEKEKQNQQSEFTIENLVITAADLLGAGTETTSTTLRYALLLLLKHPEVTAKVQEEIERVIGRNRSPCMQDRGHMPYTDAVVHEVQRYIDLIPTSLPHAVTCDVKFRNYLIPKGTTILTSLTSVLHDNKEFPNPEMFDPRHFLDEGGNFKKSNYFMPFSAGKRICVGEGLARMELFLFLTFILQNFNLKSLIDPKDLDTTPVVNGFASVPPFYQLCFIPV
Chain of CYP2D6 (P10635 whole entry): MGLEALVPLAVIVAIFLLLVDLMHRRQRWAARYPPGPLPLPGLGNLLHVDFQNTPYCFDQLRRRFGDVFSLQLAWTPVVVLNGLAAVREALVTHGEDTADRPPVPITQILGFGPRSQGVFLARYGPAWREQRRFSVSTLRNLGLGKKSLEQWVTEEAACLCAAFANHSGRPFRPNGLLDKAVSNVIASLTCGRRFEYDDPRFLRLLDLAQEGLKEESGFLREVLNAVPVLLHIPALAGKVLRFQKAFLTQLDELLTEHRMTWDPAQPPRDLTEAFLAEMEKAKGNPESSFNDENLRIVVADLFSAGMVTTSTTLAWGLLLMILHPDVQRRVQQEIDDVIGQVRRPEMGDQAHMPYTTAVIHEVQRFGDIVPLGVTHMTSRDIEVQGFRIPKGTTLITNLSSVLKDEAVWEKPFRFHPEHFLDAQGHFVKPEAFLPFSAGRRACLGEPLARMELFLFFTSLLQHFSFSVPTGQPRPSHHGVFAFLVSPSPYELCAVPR
Chain of CYP2C9 (P11712 whole entry): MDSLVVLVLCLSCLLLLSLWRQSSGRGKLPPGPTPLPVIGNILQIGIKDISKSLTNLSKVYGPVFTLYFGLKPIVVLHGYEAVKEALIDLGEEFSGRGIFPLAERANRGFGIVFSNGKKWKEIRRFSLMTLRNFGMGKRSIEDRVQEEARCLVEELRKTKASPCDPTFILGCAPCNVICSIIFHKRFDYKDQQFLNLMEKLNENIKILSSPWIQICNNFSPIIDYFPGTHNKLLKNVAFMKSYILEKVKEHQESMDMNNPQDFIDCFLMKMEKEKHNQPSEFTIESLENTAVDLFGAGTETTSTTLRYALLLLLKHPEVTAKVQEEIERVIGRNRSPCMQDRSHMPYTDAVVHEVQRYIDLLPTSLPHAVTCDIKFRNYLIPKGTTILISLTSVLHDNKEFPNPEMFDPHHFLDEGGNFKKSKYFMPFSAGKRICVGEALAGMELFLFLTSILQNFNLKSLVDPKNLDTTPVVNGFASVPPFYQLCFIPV

half-life [1]: 6 min
inhibition at 10 µM (CYP2D6): < 40%
half-life [2]: > 240 min
half-life [4]: 29 min
inhibition at 10 µM (CYP2C19): < 40%
fraction unbound [5]: 0.061
inhibition at 10 µM (CYP1A2): < 40%
Drug metabolism [8]: metabolite_detected
Papp A→B [9]: 65 ×10⁻⁶ cm/s
inhibition at 10 µM (CYP3A4): < 40%
solubility kinetic [10]: 50 µM (≈ 16.6 µg/mL)
Papp B→A [12]: 35 ×10⁻⁶ cm/s
inhibition at 10 µM (CYP2C9): < 40%
half-life [13]: > 240 min
MIC (Aspergillus flavus): 12.5 µg/mL (≈ 37.6 µM)
MIC (Aspergillus fumigatus): 1.6 µg/mL (≈ 4.81 µM)
half-life [14]: > 240 min
Compound: CCN1CC(C)(C)OC(=O)C1CC(=O)Nc1ccc(C(C)C)cc1 (stereo unspecified)
IC50 [3]: 10.6 µg/mL (≈ 31.9 µM)
inhibition at 10 µM (hERG (KCNH2)): 11%
IC50 (Sporothrix schenckii): 11.8 µg/mL (≈ 35.5 µM)
MFC99 (Nakaseomyces glabratus): 25 µg/mL (≈ 75.2 µM)
CC50 at 72 h [6]: > 20 µg/mL
Activity (Candida albicans [7]): Active
IC50 (Trichophyton rubrum): 6.3 µg/mL (≈ 19 µM)
MFC99 (Candida albicans [11]): 12.5 µg/mL (≈ 37.6 µM)
IC50 (Microsporum canis): 6.6 µg/mL (≈ 19.9 µM)
